Measured values published in ChEMBL document CHEMBL1124171, “Ergolines as selective 5-HT1 agonists” (J Med Chem, 1988).

Key:
Rattus norvegicus [1] = test: Minimum effective dose required to increase (MED) corticosterone in rat serum, sc; assay type: functional; details: read-out: MED
Summary of the method: (§1)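 Male Wistar rats (~150 g). Compound in dilute HCl given sc at graded doses 1 h before decapitation. Whole-brain 5-HIAA measured by LC with electrochemical detection; serum corticosterone measured spectrofluorometrically. Minimum effective dose is the lowest dose giving a significant difference from control (P < 0.05).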

[2] = Ratio of affinity towards 5-HT1 to 5-HT2 receptor
Summary of the method: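 Frontal cortex from male Wistar rats (140–160 g), homogenate pellet in 0.05 M Tris with 10 μM pargyline and 4 mM Ca²⁺, 250–350 μg protein/sample. 5-HT1: 2 nM [³H]-5-HT, nonspecific with 10 μM 5-HT. […] Eleven concentrations, 0.1–10 000 nM, in duplicate. IC50 from curve fitting of specific binding.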

Rattus norvegicus [3] = test: Effect on serum corticosterone in serum of rats after sc administration (1 mg/kg dose) (experiment 1); assay type: functional, organism-based
Summary of the method: (§2)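 Male Wistar rats (~150 g) housed at 24 °C with lights 7 a.m.–7 p.m. Compound in dilute HCl given sc 1 h before decapitation. Serum corticosterone measured spectrofluorometrically, μg/100 mL. Five rats per group, mean ± SE. Significance set at P < 0.05 versus the vehicle control.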

Rattus norvegicus [4] = test: Effect on serotonin in rat whole brain, after sc administration (0.3 mg/kg dose) (experiment 1); assay type: functional, organism-based
Rattus norvegicus [5] = test: Effect on 5-hydroxyindoleacetic acid in rat whole brain, after sc administration (0.03 mg/kg dose) (experiment 2); assay type: functional, organism-based
Summary of the method: (§3)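 Drug was given sc in dilute HCl to male Wistar rats (~150 g), with decapitation 1 h later. Whole brains were frozen on dry ice and held at −15 °C. […] Results are mean ± SE, five rats/group, P < 0.05 versus vehicle control.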

Rattus norvegicus [6] = test: Decreased accumulation of 5-hydroxytryptophan after decarboxylase inhibition in the hypothalamus of rat at a dose 0.01mg/Kg, sc; assay type: functional, organism-based
Summary of the method: (§4)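 Male Wistar rats (~150 g) got drug sc in dilute HCl. NSD 1015 (100 mg/kg, ip) was given 30 min after drug and 30 min before decapitation. Hypothalamic 5-HTP was measured by LC with electrochemical detection. Results are mean ± SE, five rats per treated group and six controls; significance at P < 0.01.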

Rattus norvegicus [7] = test: Effect of Metergoline on the elevation of serum corticosterone, after sc administration (0.03 mg/kg) Metergoline pretreament; assay type: functional, organism-based
Summary of the method: (§5)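 Male Wistar rats (~150 g) received metergoline (3 mg/kg, ip) or no pretreatment. Drug was given sc in dilute HCl 1 h later, and rats were decapitated 1 h after that. Serum corticosterone was determined spectrofluorometrically. Results are mean ± SE, five rats/group, P < 0.05 versus the corresponding control.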

Rattus norvegicus [8] = test: Effect on 5-hydroxyindoleacetic acid in rat whole brain, after sc administration (1 mg/kg dose) (experiment 1); assay type: functional, organism-based; summary of the method: as §3
Rattus norvegicus [9] = test: Effect of Metergoline on the elevation of serum corticosterone, after sc administration (1.0 mg/kg) No pretreatment; assay type: functional, organism-based; summary of the method: as §5
Rattus norvegicus [10] = test: Minimum effective dose required to suppressing (MED) 5HIAA concentration in rat when administered sc; assay type: functional; details: read-out: MED; summary of the method: as §1
Rattus norvegicus [11] = test: Effect of Metergoline on the elevation of serum corticosterone, after sc administration (0.1 mg/kg) Metergoline pretreament; assay type: functional, organism-based; summary of the method: as §5
Rattus norvegicus [12] = test: Effect on serotonin in rat whole brain, after sc administration (0.1 mg/kg dose) (experiment 1); assay type: functional, organism-based
Rattus norvegicus [13] = test: Effect on 5-hydroxyindoleacetic acid in rat whole brain, after sc administration (0 mg/kg dose) (experiment 1); assay type: functional, organism-based; summary of the method: as §3
Rattus norvegicus [14] = test: Decreased accumulation of 5-hydroxytryptophan after decarboxylase inhibition in the hypothalamus of rat at a dose 0.1mg/Kg, sc; assay type: functional, organism-based; summary of the method: as §4
Rattus norvegicus [15] = test: Effect of Metergoline on the elevation of serum corticosterone, after sc administration (0 mg/kg) Metergoline pretreament; assay type: functional, organism-based; summary of the method: as §5
Rattus norvegicus [16] = species on record: Rattus norvegicus; test: Effect of fluoxetine on the elevation of serum corticosterone at a dose 100 ug/mL, No pretreatment; assay type: functional, organism-based
Summary of the method: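 Rats got fluoxetine HCl (10 mg/kg, ip) or no pretreatment. 16 h later, drug (0.3 mg/kg, sc, dilute HCl) or p-chloroamphetamine HCl (2.5 mg/kg, ip) was given, with decapitation 1 h after. Serum corticosterone was measured spectrofluorometrically. Results are mean ± SE, five male Wistar rats/group, P < 0.05.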

Rattus norvegicus [17] = test: Effect of Metergoline on the elevation of serum corticosterone, after sc administration (0.03 mg/kg) No pretreatment; assay type: functional, organism-based; summary of the method: as §5
Rattus norvegicus [18] = test: Effect on concentration of 5HIAA in rat brain hypothalamus after 0.3 mg/kg sc administration; assay type: functional, organism-based; design: dose 0.3 mg/kg
Summary of the method: (§6)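 Male Wistar rats (~150 g) were injected sc with drug in dilute HCl and decapitated 1 h later. Hypothalamus and striatum were dissected and frozen on dry ice. […] Results are mean ± SE, five rats/group, P < 0.05.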

Rattus norvegicus [19] = test: Effect on concentrations of serotonin in rat brain hypothalamus after 0.3 mg/kg sc administration; assay type: functional, organism-based; design: dose 0.3 mg/kg; summary of the method: as §6
Rattus norvegicus [20] = test: Effect on serum corticosterone in serum of rats after sc administration (0.3 mg/kg dose) (experiment 1); assay type: functional, organism-based; summary of the method: as §2
Rattus norvegicus [21] = test: Effect on serotonin in rat whole brain, after sc administration (0 mg/kg dose) (experiment 1); assay type: functional, organism-based; summary of the method: as §3
Rattus norvegicus [22] = test: Effect on 3,4-dihydroxyphenylacetic acid concentration in rat striatum, after 0.1 mg/kg sc administration; assay type: functional; details: route subcutaneous
Summary of the method: (§7)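 Male Wistar rats (~150 g) were given drug or apomorphine HCl sc and decapitated 1 h later. Striatal DOPAC and HVA were quantified by LC with electrochemical detection. Results are mean ± SE, five rats/group, P < 0.05.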

[23] = target: Serotonin 1 (5-HT1) receptor (Rattus norvegicus, UniProt P28564+P30940+P19327+P28565); test: Binding affinity towards 5-hydroxytryptamine 1 receptor using [3H]5-HT as a radioligand from rat frontal cortex homogenates; assay type: tissue-based
Rattus norvegicus [24] = test: Effect of Metergoline on the elevation of serum corticosterone, after sc administration (0.1 mg/kg) No pretreatment; assay type: functional, organism-based; summary of the method: as §5
Rattus norvegicus [25] = test: Effect on homovanillic acid concentration in rat striatum, after 0.1 mg/kg sc administration; assay type: functional; details: route subcutaneous; summary of the method: as §7
Rattus norvegicus [26] = test: Effect of Metergoline on the elevation of serum corticosterone, after sc administration (0.3 mg/kg) Metergoline pretreament; assay type: functional, organism-based; summary of the method: as §5
Rattus norvegicus [27] = test: Effect on 5-hydroxyindoleacetic acid in rat whole brain, after sc administration (0.03 mg/kg dose) (experiment 1); assay type: functional, organism-based; summary of the method: as §3
[28] = target: Serotonin 2 (5-HT2) receptor (Rattus norvegicus, UniProt P30994+P08909+P14842); test: Binding affinity at 5-hydroxytryptamine 2 receptor from rat frontal cortex homogenates by [3H]-spiperone displacement.; assay type: tissue-based
Rattus norvegicus [29] = test: Effect on serotonin in rat whole brain, after sc administration (0.01 mg/kg dose) (experiment 2); assay type: functional, organism-based; summary of the method: as §3
Rattus norvegicus [30] = test: Decreased accumulation of 5-hydroxytryptophan after decarboxylase inhibition in the hypothalamus of rat at a dose 0.03mg/Kg, sc; assay type: functional, organism-based; summary of the method: as §4
Rattus norvegicus [31] = test: Effect on serotonin in rat whole brain, after sc administration (0.03 mg/kg dose) (experiment 2); assay type: functional, organism-based
Rattus norvegicus [32] = test: Effect on serum corticosterone in serum of rats after sc administration (0 mg/kg dose) (experiment 1); assay type: functional, organism-based; summary of the method: as §2

`C[C@@H]1C=C2c3cccc4c3[C@@H](CN4)C[C@H]2N(C)C1` showed a minimal effective dose (Rattus norvegicus [1]) of 0.1 mg/kg, a Selectivity ratio [2] of 100 and a Concentration (Rattus norvegicus [3]) of 70.8 nM/g. It also gave a Concentration (Rattus norvegicus [4]) of 2.95 nM/g, a Concentration (Rattus norvegicus [5]) of 1.9 nM/g and a Concentration (Rattus norvegicus [6]) of 1.64 nM/g. It also gave a Serum corticosterone (Rattus norvegicus [7]) of 22.1 µg/mL, a Concentration (Rattus norvegicus [8]) of 1.47 nM/g and a Serum corticosterone (Rattus norvegicus [9]) of 70.8 µg/mL. For the same compound, the minimal effective dose (Rattus norvegicus [10]) was 0.03 mg/kg, the Serum corticosterone (Rattus norvegicus [11]) was 46.8 µg/mL and the Concentration (Rattus norvegicus [12]) was 2.59 nM/g. For the same compound, the Concentration (Rattus norvegicus [13]) was 1.89 nM/g, the Concentration (Rattus norvegicus [14]) was 0.73 nM/g and the Serum corticosterone (Rattus norvegicus [15]) was 6.2 µg/mL. It also gave a Serum corticosterone (Rattus norvegicus [16]) of under 68.2 µg/mL, a Serum corticosterone (Rattus norvegicus [17]) of 6.5 µg/mL and a Concentration (Rattus norvegicus [18]) of 2.18 mg/kg. The Concentration (Rattus norvegicus [19]) was 4.78 mg/kg, the Concentration (Rattus norvegicus [20]) was 46.6 nM/g and the Concentration (Rattus norvegicus [21]) was 2.32 nM/g. It also gave a DOPAC concentration (Rattus norvegicus [22]) of 4.44 nM/g, an IC50 [23] of 17 nM and a Serum corticosterone (Rattus norvegicus [24]) of 33.8 µg/mL. The Homovanillic acid concentration (Rattus norvegicus [25]) was 3.65 nM/g, the Serum corticosterone (Rattus norvegicus [26]) was 50.2 µg/mL and the Concentration (Rattus norvegicus [27]) was 1.52 nM/g. The IC50 [28] was 1665 nM, the Concentration (Rattus norvegicus [29]) was 2.67 nM/g and the Concentration (Rattus norvegicus [30]) was 1.19 nM/g. The Concentration (Rattus norvegicus [31]) was 2.77 nM/g and the Concentration (Rattus norvegicus [32]) was 4.3 nM/g.
